What was measured:
[1] = test system: Mus musculus; experiment: Effective dose was evaluated for its anticonvulsant activity against subcutaneous induced metrazole convulsions in mice; activity value ranges from 122.64-177.02; assay type: functional; settings: sc
[2] = species: Mus musculus; experiment: Effective dose evaluated against maximal electric seizures (MES) or convulsions in mice; activity value ranges from 246.97-337.89; assay type: functional
[3] = test system: Mus musculus; experiment: Toxicity tested by rotarod test for neurologic deficit at interval of 30 min when 600 mg/kg was administered intraperitoneally; no activity; assay type: organism-based; design: dose 600 mg/kg, route intraperitoneal; settings: in vivo, ip, 0.5 h
In short: (§1)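 Male Carworth Farms number-one mice dosed ip with compound in 30% polyethylene glycol 400. Each mouse was placed on a 1-in.-diameter knurled plastic rod rotating at 6 rpm. Neurologic toxicity was scored as failure to stay on the rod for 1 min. Screening doses were 30, 100, 300 and sometimes 600 mg/kg, tested at 30 min and 4 h. TD50 was read by the graphical method.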

[4] = test system: Mus musculus; experiment: Toxicity tested by rotarod test for neurologic deficit at interval of 4 hr when 600 mg/kg was administered intraperitoneally; no activity; assay type: organism-based; design: dose 600 mg/kg, route intraperitoneal; settings: in vivo, ip; in short: as §1
[5] = test system: Mus musculus; experiment: Toxicity tested by rotarod test for neurologic deficit at interval of 30 min when 30 mg/kg was administered intraperitoneally; shows activity; assay type: organism-based; design: dose 30 mg/kg, route intraperitoneal; settings: in vivo, ip, 0.5 h; in short: as §1
[6] = test system: Mus musculus; experiment: Toxicity tested by rotarod test for neurologic deficit at interval of 30 min when 300 mg/kg was administered intraperitoneally; shows activity; assay type: organism-based; design: dose 300 mg/kg, route intraperitoneal; settings: in vivo, ip, 0.5 h; in short: as §1
[7] = Toxic dose was determined by the rotarod test in mice; activity value ranges from 40.62-57.10; assay type: toxicity, organism-based; settings: mouse, in vivo
[8] = Protective index as the ratio of TD50 value against MES to that of ED50 value against MES.; assay type: ADME; settings: read-out: PI
In short: (§2)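 Protective index = rotorod TD50 divided by ED50 (MES or scMet), both from ip dosing in male Carworth Farms number-one mice, medians obtained graphically.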

[9] = species: Mus musculus; experiment: Effective dose evaluated against maximal electric seizures (MES) or convulsions in mice; activity value ranges from 14.70-19.13; assay type: functional
[10] = test system: Mus musculus; experiment: Toxicity tested by rotarod test for neurologic deficit at interval of 4 hr when 100 mg/kg was administered intraperitoneally; shows activity; assay type: organism-based; design: dose 100 mg/kg, route intraperitoneal; settings: in vivo, ip; in short: as §1
[11] = test system: Mus musculus; experiment: Anticonvulsant activity of 600 mg/kg after 4 hr of intraperitoneal administration in mice against maximum electroshock seizures (MES); compound shows activity; assay type: functional, organism-based; design: dose 600 mg/kg
[12] = test system: Mus musculus; experiment: Toxicity tested by rotarod test for neurologic deficit at interval of 30 min when 600 mg/kg was administered intraperitoneally; shows activity; assay type: organism-based; design: dose 600 mg/kg, route intraperitoneal; settings: in vivo, ip, 0.5 h; in short: as §1
[13] = test system: Mus musculus; experiment: Anticonvulsant activity of 600 mg/kg of compound against subcutaneous induced metrazole convulsions at interval of 4 hr administered intraperitoneally in mice; compound does not show activity; assay type: functional, organism-based; design: dose 600 mg/kg
[14] = test system: Mus musculus; experiment: Anticonvulsant activity of 600 mg/kg of compound against subcutaneous induced metrazole convulsions at interval of 30 min administered intraperitoneally in mice; compound shows activity; assay type: functional, organism-based; design: dose 600 mg/kg
[15] = test system: Mus musculus; experiment: Anticonvulsant activity of 300 mg/kg after 30 min. of intraperitoneal administration in mice against maximum electroshock seizures (MES); compound shows activity; assay type: functional, organism-based; design: dose 300 mg/kg
[16] = Toxic dose was determined by the rotarod test in mice; activity value ranges from 130.89-161.13; assay type: toxicity, organism-based; settings: mouse, in vivo
[17] = test system: Mus musculus; experiment: Toxicity tested by rotarod test for neurologic deficit at interval of 4 hr when 600 mg/kg was administered intraperitoneally; shows activity; assay type: organism-based; design: dose 600 mg/kg, route intraperitoneal; settings: in vivo, ip; in short: as §1
[18] = species: Mus musculus; experiment: Effective dose evaluated against maximal electric seizures (MES) or convulsions in mice; activity value ranges from 39.77-53.41; assay type: functional
[19] = Protective index as the ratio of TD50 value against scMET to that of ED50 value against scMET.; assay type: ADME; settings: read-out: PI; in short: as §2
[20] = test system: Mus musculus; experiment: Toxicity tested by rotarod test for neurologic deficit at interval of 30 min when 100 mg/kg was administered intraperitoneally; shows activity; assay type: organism-based; design: dose 100 mg/kg, route intraperitoneal; settings: in vivo, ip, 0.5 h; in short: as §1
[21] = Toxic dose was determined by the rotarod test in mice; activity value ranges from 156.61-251.07; assay type: toxicity, organism-based; settings: mouse, in vivo
[22] = species: Mus musculus; experiment: Effective dose evaluated against maximal electric seizures (MES) or convulsions in mice; activity value ranges from 38.02-50.30; assay type: functional
[23] = test system: Mus musculus; experiment: Toxicity tested by rotarod test for neurologic deficit at interval of 4 hr when administered intraperitoneally; LD50 < 600 mg/kg; assay type: organism-based; design: dose 600 mg/kg, route intraperitoneal; settings: in vivo, ip
[24] = species: Mus musculus; experiment: Effective dose evaluated against maximal electric seizures (MES) or convulsions in mice; activity value ranges from 12.50-31.75; assay type: functional
[25] = Toxic dose was determined by the rotarod test in mice; activity value ranges from 88.85-119.90; assay type: toxicity, organism-based; settings: mouse, in vivo
[26] = Toxic dose was determined by the rotarod test in mice; activity value ranges from 98.01-127.65; assay type: toxicity, organism-based; settings: mouse, in vivo
[27] = test system: Mus musculus; experiment: Toxicity tested by rotarod test for neurologic deficit at interval of 4 hr when 300 mg/kg was administered intraperitoneally; shows activity; assay type: organism-based; design: dose 300 mg/kg, route intraperitoneal; settings: in vivo, ip; in short: as §1
[28] = species: Mus musculus; experiment: Effective dose evaluated against maximal electric seizures (MES) or convulsions in mice; activity value ranges from 2.18-3.07; assay type: functional
[29] = species: Mus musculus; experiment: Effective dose evaluated against maximal electric seizures (MES) or convulsions in mice; activity value ranges from 56.16-105.53; assay type: functional
[30] = Toxic dose was determined by the rotarod test in mice; activity value ranges from 556.77-815.69; assay type: toxicity, organism-based; settings: mouse, in vivo
[31] = test system: Mus musculus; experiment: Effective dose was evaluated for its anticonvulsant activity against subcutaneous induced metrazole convulsions in mice; activity value ranges from 38.83-46.00; assay type: functional; settings: sc
[32] = Toxic dose was determined by the rotarod test in mice activity value ranges from 153.02-189.96; assay type: toxicity, organism-based; settings: mouse, in vivo
[33] = species: Mus musculus; experiment: Effective dose evaluated against maximal electric seizures (MES) or convulsions in mice;activity value ranges from 66.58-109.74; assay type: functional
[34] = Toxic dose was determined by the rotarod test in mice; assay type: toxicity, organism-based; settings: mouse, in vivo

Q: What does the source list for `CCCC(CCC)C(=O)O` [VALPROIC ACID]?
A: ED50 [1]: 149 mg/kg; ED50 [2]: 272 mg/kg

Q: Which Toxicity [3] does the source give for `Cc1cc(C)cc(NC(=O)c2ccc(N)cc2)c1` here?
A: No activity

Q: What about the Toxicity [4] of the same compound?
A: No activity

Q: Which Toxicity [5] does the source give for `Cc1ccccc1NC(=O)c1ccc(N)cc1` here?
A: Activity

Q: And the Toxicity [6]?
A: Activity

Q: For `CCc1cccc(C(C)C)c1NC(=O)c1ccc(N)cc1`, which TD50 [7] is on record?
A: 49.1 mg/kg

Q: What about the Toxicity [5] of the same compound?
A: Activity

Q: And the selectivity ratio [8]?
A: 2.95

Q: What about the ED50 [9] of the same compound?
A: 16.7 mg/kg

Q: What about the Toxicity [10] of the same compound?
A: Activity

Q: What does the source list for `Cc1ccc(NC(=O)c2ccc(N)cc2)c(C)c1`?
A: Activity [11]: No activity; Toxicity [12]: No activity; Activity [13]: No activity; Activity [14]: No activity; Activity [15]: No activity; Toxicity [4]: No activity

Q: Which results are given for `Cc1cccc(NC(=O)c2ccc(N)cc2)c1`?
A: TD50 [16]: 143 mg/kg; Toxicity [17]: Activity; Toxicity [6]: Activity; selectivity ratio [8]: 3.03; ED50 [18]: 47 mg/kg; selectivity ratio [19]: 1.62

Q: Which results are given for `Cc1ccc(NC(=O)c2ccc(N)cc2)cc1C`?
A: Toxicity [20]: Activity; Toxicity [17]: Activity; TD50 [21]: 194 mg/kg; ED50 [22]: 42.3 mg/kg; selectivity ratio [8]: 4.59; selectivity ratio [19]: 2.4

Q: For `Cc1cccc(NC(=O)c2ccc(N)cc2)c1C`, which Toxicity [23] is on record?
A: LD50 < 600 mg/kg

Q: And the ED50 [24]?
A: 25.2 mg/kg

Q: What about the Toxicity [20] of the same compound?
A: LD50 < 600 mg/kg

Q: And the TD50 [25]?
A: 104 mg/kg

Q: And the selectivity ratio [8]?
A: 4.11

Q: What does the source list for `Cc1ccc(NC(=O)c2ccc(N)cc2)cc1`?
A: Toxicity [20]: Activity; Toxicity [17]: Activity

Q: Which TD50 [26] does the source give for `Nc1ccc(C(=O)Nc2ccccc2)cc1` here?
A: 111 mg/kg

Q: What about the Toxicity [27] of the same compound?
A: Activity

Q: And the Toxicity [20]?
A: Activity

Q: And the selectivity ratio [8]?
A: 2.2

Q: And the selectivity ratio [19]?
A: 1.88

Q: For `Cc1cccc(C)c1NC(=O)c1ccc(N)cc1` [AMELTOLIDE], which Toxicity [5] is on record?
A: Activity

Q: And the ED50 [28]?
A: 2.6 mg/kg

Q: What about the Toxicity [10] of the same compound?
A: Activity

Q: With `Cc1ccc(C)c(NC(=O)c2ccc(N)cc2)c1` as the compound, how does the Toxicity [3] read?
A: No activity

Q: What about the Toxicity [4] of the same compound?
A: No activity

Q: For `CC(C)c1ccccc1NC(=O)c1ccc(N)cc1`, which ED50 [29] is on record?
A: 81.5 mg/kg

Q: What about the Toxicity [12] of the same compound?
A: No activity

Q: What about the TD50 [30] of the same compound?
A: 709 mg/kg

Q: What about the selectivity ratio [8] of the same compound?
A: 8.7

Q: What about the Toxicity [4] of the same compound?
A: No activity

Q: With `CC(NC(=O)c1ccc(N)cc1)c1ccccc1` (centres undefined) as the compound, how does the ED50 [31] read?
A: 41.8 mg/kg

Q: And the TD50 [32]?
A: 171 mg/kg

Q: And the selectivity ratio [8]?
A: 9.5

Q: And the selectivity ratio [19]?
A: 4.1

Q: What does the source list for `Cc1cccc(C(C)C)c1NC(=O)c1ccc(N)cc1`?
A: Toxicity [3]: No activity; ED50 [33]: 86.1 mg/kg; TD50 [34]: > 1500 mg/kg; selectivity ratio [8]: > 17.4
